Among the data in ChEMBL document CHEMBL5257059, “Pyridine-Based 1,2,4-Triazolo-Tethered Indole Conjugates Potentially Affecting TNKS and PI3K in Colorectal Cancer” (ACS Med Chem Lett, 2023) are IC50, Activity and inhibition values, retold here.

Activity calls are given as the source filed them. The rule behind the calls is not given here.

Assay [1] concerns Caco-2. The experiment in a line: Antiproliferative activity against human Caco-2 cells assessed as inhibition of cell growth incubated for 24 hrs by MTT assay. It counts as functional, cell-based. Particulars: Caco-2, 24 h. Background: Tetrazolium assays rely on reduction of a dye to a coloured formazan, in cell work by metabolically active cells.
Assay [2] has as its system DLD-1. The experiment in a line: Antiproliferative activity against human DLD-1 cells assessed as inhibition of cell growth incubated for 24 hrs by MTT assay. The format is functional, cell-based. Particulars: DLD-1, 24 h.
Assay [3] deals with A 172. The experiment in a line: Antiproliferative activity against human A-172 cells assessed as inhibition of cell growth incubated for 24 hrs by MTT assay. Conditions: A 172, 24 h. The format is functional, cell-based.
Assay [4] has as its system A549. The assay is described as follows: Antiproliferative activity against human A549 cells assessed as inhibition of cell growth incubated for 24 hrs by MTT assay. The format is functional, cell-based. Particulars: A549, 24 h.
Assay [5] is described as follows: Antiproliferative activity against human Tera-1 cells assessed as inhibition of cell growth incubated for 24 hrs by MTT assay. Conditions: Tera-1, 24 h. It counts as functional, cell-based.
Assay [6] relates to HT-29. The experiment in a line: Antiproliferative activity against human HT-29 cells assessed as inhibition of cell growth incubated for 24 hrs by MTT assay. The format is functional, cell-based. Particulars: HT-29, 24 h.
The test system of assay [7] is HT-29. The assay is described as follows: Induction of cell cycle arrest in human HT-29 cells assessed as accumulation of cells at G2/M phase at 4 uM incubated for 24 hrs by RNase/PI staining based flow cytometry analysis (reference value: 23.695 %). The format is functional. For orientation: A flow cytometer gives signals particle by particle.
Assay [8] deals with HT-29. The experiment in a line: Downregulation of beta-catenin protein expression in human HT-29 cells at 4 uM by immunostaining based confocal microscopic analysis. The format is functional, cell-based.
Assay [9] has as its system HT-29. The assay is described as follows: Downregulation of TAB-182 protein expression in human HT-29 cells at 4 uM by immunostaining based confocal microscopic analysis. It counts as functional, cell-based.
For assay [10], the system named is HT-29. The assay is described as follows: Downregulation of PI3K-p85 expression in human HT-29 cells by immunofluorescence based confocal microscopic analysis. It counts as functional, cell-based. The method in brief: (§1)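 HT-29 cells were stained for F-actin with Phalloidin Red alongside immunofluorescent staining of PI3K-p85 (or NF-κB), then examined by fluorescence imaging for actin-filament integrity and p85 signal.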

Assay [11] relates to HT-29. The assay is described as follows: Inhibition of nuclear translocation of NFkappaB in human HT-29 cells assessed as reduction in NFkappaB expression in nucleus by immunofluorescence based confocal microscopic analysis. It counts as functional, cell-based. Put shortly: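 HT-29 colon cancer cells were treated with test compounds, then immunostained for NF-κB and co-stained for F-actin. Nuclear NF-κB signal was read by immunofluorescence imaging.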

Assay [12] deals with HT-29. The assay is described as follows: Cytotoxicity against human HT-29 cells assessed as damage of actin filament by F-actin/phalloidin red staining based confocal microscopic analysis. It counts as functional, cell-based. The method in brief:
as §1

In assay [13] the test system is HT-29. The assay is described as follows: Inhibition of beta-actin protein expression in human HT-29 cells at 4 uM incubated for 72 hrs by Western blot analysis. The format is functional, cell-based. For orientation: A western blot detects proteins with antibodies after separation by electrophoresis.
Assay [14] relates to HT-29. The assay is described as follows: Inhibition of beta-catenin protein expression in human HT-29 cells at 4 uM incubated for 72 hrs by Western blot analysis. It counts as functional, cell-based.
Assay [15] deals with HT-29. The assay is described as follows: Inhibition of AKT protein expression in human HT-29 cells at 4 uM incubated for 72 hrs by Western blot analysis. The format is functional, cell-based.
The subject of assay [16] is HT-29. The assay is described as follows: Induction of cell cycle arrest in human HT-29 cells assessed as accumulation of cells at S phase at 2 uM incubated for 24 hrs by RNase/PI staining based flow cytometry analysis (reference value: 17.934 %). It counts as functional.
Assay [17] has as its system HT-29. The assay is described as follows: Induction of mitochondrial damage in human HT-29 cells assessed as increase in monomer formation at 2 uM incubated for 24 hrs by JC-1 staining based flow cytometry analysis. The format is functional, cell-based. Put shortly: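 HT-29 cells exposed 24 h to test agent at 1, 2 or 4 μM, then stained with JC-1. Flow cytometry scored the % of cells in JC-1 aggregate versus monomer populations. Treated groups were compared with untreated control by two-way ANOVA with Tukey's post hoc test.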

The subject of assay [18] is HT-29. The assay is described as follows: Downregulation of TAB-182 protein expression in human HT-29 cells at 2 uM by immunostaining based confocal microscopic analysis. It counts as functional, cell-based.
Assay [19] concerns HT-29. The experiment in a line: Inhibition of AXIN-1 protein expression in human HT-29 cells at 2 uM incubated for 72 hrs by Western blot analysis. It counts as functional, cell-based.
Assay [20] has as its system HT-29. The experiment in a line: Inhibition of AXIN-2 protein expression in human HT-29 cells at 2 uM incubated for 72 hrs by Western blot analysis. The format is functional, cell-based.
Assay [21] deals with HT-29. The assay is described as follows: Inhibition of beta-catenin protein expression in human HT-29 cells at 2 uM incubated for 72 hrs by Western blot analysis. It counts as functional, cell-based.
The test system of assay [22] is HT-29. The assay is described as follows: Inhibition of pan-AKT protein expression in human HT-29 cells at 2 uM incubated for 72 hrs by Western blot analysis. It counts as functional, cell-based.
Assay [23] concerns HT-29. The assay is described as follows: Induction of apoptosis in human HT29 cells assessed as increase in early apoptotic cells at 1 uM incubated for 24 hrs by annexin V/PI staining based flow cytometry analysis. The format is functional, cell-based. Put shortly: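 Annexin/PI double staining of HT-29 cells after 24 h exposure at 1, 2 or 4 μM. Flow cytometry gated early apoptotic, late apoptotic and necrotic populations, reported as % of cells. Comparison to untreated control used two-way ANOVA followed by Tukey's post hoc analysis.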

The subject of assay [24] is HT-29. The experiment in a line: Induction of mitochondrial ROS generation in human HT-29 cells at 1 uM by MitoSOX red dye based flow cytometry analysis. The format is functional, cell-based. The method in brief:
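Mitochondrial superoxide in HT-29 cells was read with the mitochondria-localizing MitoSOX Red probe after treatment at 1, 2 or 4 μM. Flow cytometry histograms were acquired on 10,000 cells, and results were expressed as mean fluorescence intensity. Versus control, significance was tested by one-way ANOVA with Tukey's post hoc test.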

Assay [25] deals with T1, Catenin beta-1 (Homo sapiens) (UniProt P35222).
T1 sequence (whole entry): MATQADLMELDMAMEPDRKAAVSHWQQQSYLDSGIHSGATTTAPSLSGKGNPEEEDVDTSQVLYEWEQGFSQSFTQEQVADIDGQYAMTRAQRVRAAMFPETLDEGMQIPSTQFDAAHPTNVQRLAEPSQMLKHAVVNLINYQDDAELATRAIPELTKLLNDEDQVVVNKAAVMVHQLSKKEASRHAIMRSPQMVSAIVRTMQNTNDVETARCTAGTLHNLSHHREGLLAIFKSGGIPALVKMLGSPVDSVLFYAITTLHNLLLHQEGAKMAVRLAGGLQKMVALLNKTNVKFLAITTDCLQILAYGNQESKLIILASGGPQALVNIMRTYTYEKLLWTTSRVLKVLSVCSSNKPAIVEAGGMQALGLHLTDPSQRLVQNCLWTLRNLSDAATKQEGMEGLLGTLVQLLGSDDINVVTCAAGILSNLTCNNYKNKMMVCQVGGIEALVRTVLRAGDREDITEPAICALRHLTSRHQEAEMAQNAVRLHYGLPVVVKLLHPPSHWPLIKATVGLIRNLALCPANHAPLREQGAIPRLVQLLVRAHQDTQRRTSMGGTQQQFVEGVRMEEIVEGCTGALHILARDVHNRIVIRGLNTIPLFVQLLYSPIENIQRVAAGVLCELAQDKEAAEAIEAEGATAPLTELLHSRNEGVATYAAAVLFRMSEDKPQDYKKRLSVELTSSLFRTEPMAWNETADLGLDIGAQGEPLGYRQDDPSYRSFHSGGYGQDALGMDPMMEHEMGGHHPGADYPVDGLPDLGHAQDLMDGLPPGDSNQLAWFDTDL
The experiment in a line: Inhibition of beta-catenin phosphorylation in human HT-29 cells at 1 uM incubated for 72 hrs by Western blot analysis. It counts as cell-based.

Assay [26] relates to HT-29. The experiment in a line: Inhibition of pan-AKT protein expression in human HT-29 cells at 1 uM incubated for 72 hrs by Western blot analysis. The format is functional, cell-based.

The term IC50 denotes the concentration that gives 50% inhibition. As for `COc1cccc(-n2c(SCCc3c[nH]c4ccccc34)nnc2-c2ccncc2)c1`, the IC50 in assay [1] came to 15.5 µM; in assay [2] it was 9.3 µM; in assay [3], 26.8 µM; in assay [4], 25.1 µM; in assay [5], 19.4 µM; in assay [6], 3.6 µM. In addition, the Activity in [7] was 22.943%. Further, the result in assay [8], in assay [9], in [10] and in [12] was Active. In addition, the inhibition result in assay [11], in assay [13], in assay [14] and in assay [15] was “Active” throughout.
Consider `Fc1ccccc1-n1c(SCCc2c[nH]c3ccccc23)nnc1-c1ccncc1`, for which the IC50 in assay [1] was found to be 9.1 µM; in [2], 7 µM; in assay [3], 9.5 µM; in [4] it was 5.3 µM; in assay [5] it was 10.5 µM; in assay [6] it was 2.4 µM. Moreover, the Activity in [16] turned out to be 7.976%. Further, the outcome in assay [17], in assay [18], in [10] and in assay [12] was Active. In addition, the inhibition result in [11], in assay [19], in assay [20], in assay [21] and in assay [22] was “Active” each time.
For the molecule `COc1ccc(-n2c(SCCc3c[nH]c4ccccc34)nnc2-c2ccncc2)cc1`, the IC50 in assay [1] worked out at 3.9 µM; in assay [2] it was 7 µM; in assay [3], 9 µM; in [4], 6.7 µM; in assay [5], 4.3 µM; in assay [6], 1 µM. The outcome in assay [23], in assay [24], in [10] and in assay [12] was Active. Moreover, the inhibition entry in assay [11], in [25] and in [26] was “Active” throughout.
